# Key:
# [1] = Elimination half life in Sprague-Dawley rat at 1 mg/kg, iv administered as single dose; type: ADME, organism-based; parameters: dose 1 mg/kg, route intravenous; conditions: in vivo, read-out: beta t1/2 (converted)
# In short: (§1)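 Sprague-Dawley rats (n = 3) were fasted overnight (minimum 12 h) and given a single dose, iv 1 mg/kg or oral 10 mg/kg, in sterile water. Samples were taken over 24–48 h. PK parameters came from noncompartmental analysis.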
# Escherichia coli [2] = assay: Antimicrobial activity against tetracycline-susceptible Escherichia coli isolate 107 by CLSI dilution method; type: functional
# In short: (§2)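 Broth microdilution per CLSI in fresh cation-adjusted Mueller Hinton broth, kept at 4 °C before testing, with defibrinated horse blood added as appropriate. Strains were from ATCC. MIC in µg/mL. Runs were accepted when comparator antibiotics against ATCC quality-control strains fell within recommended ranges.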
# Streptococcus pneumoniae [3] = assay: Antimicrobial activity against tetracycline-resistant Streptococcus pneumoniae isolate 160 harboring tetM gene by CLSI dilution method; type: functional
# Klebsiella pneumoniae [4] = assay: Antimicrobial activity against tetracycline-susceptible Klebsiella pneumoniae isolate 109 by CLSI dilution method; type: functional; in short: as §2
# Staphylococcus aureus [5] = assay: Antimicrobial activity against tetracycline-susceptible Staphylococcus aureus Smith isolate 100 infected in iv dosed mouse systemic infection model assessed as survival of mouse administered 60 mins post infection measured up to 48 hrs; type: functional; conditions: Smith isolate 100, iv, read-out: PD50
# In short: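 Mouse septicemia model with S. aureus ATCC 13709 mixed with 5% mucin, given intraperitoneally at 2.1×10^6 cfu/mouse. Compound was dosed intravenously 60 min after infection at 0.3–30 mg/kg in sterile water, 6 mice/dose group, with untreated infection controls. Survival was followed over 48 h. PD50 was derived by Probit analysis with 95% CI.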
# Staphylococcus aureus [6] = assay: Antimicrobial activity against tetracycline-resistant Staphylococcus aureus isolate 158 harboring tetK gene by CLSI dilution method; type: functional
# Streptococcus pneumoniae [7] = assay: Antimicrobial activity against tetracycline-susceptible Streptococcus pneumoniae isolate 106 by CLSI dilution method; type: functional; in short: as §2
# Enterobacter cloacae = assay: Antimicrobial activity against tetracycline-susceptible Enterobacter cloacae isolate 108 by CLSI dilution method; type: functional; in short: as §2
# Staphylococcus aureus [8] = assay: Antimicrobial activity against tetracycline-susceptible Staphylococcus aureus Smith isolate 100 infected in po dosed mouse systemic infection model assessed as survival of mouse administered 60 mins post infection measured after 48 hrs; type: functional; conditions: Smith isolate 100, po, read-out: PD50
# In short: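 Mouse septicemia model with S. aureus ATCC 13709 in 5% mucin, inoculated intraperitoneally at 2.1×10^6 cfu/mouse. Oral gavage dosing began 60 min post-infection at 0.3–30 mg/kg in sterile water, 6 mice/dose group, with untreated infection controls. Survival was assessed over 48 h. PD50 was obtained by Probit analysis with 95% CI.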
# Pseudomonas aeruginosa = assay: Antimicrobial activity against tetracycline-susceptible Pseudomonas aeruginosa isolate 111 by CLSI dilution method; type: functional; in short: as §2
# Staphylococcus aureus [9] = assay: Antimicrobial activity against tetracycline-susceptible Staphylococcus aureus isolate 101 by CLSI dilution method; type: functional
# [10] = Clearance in Sprague-Dawley rat at 1 mg/kg, iv administered as single dose measured after 24 to 48 hrs; type: ADME, organism-based; parameters: dose 1 mg/kg, route intravenous; conditions: in vivo; in short: as §1
# Enterococcus faecalis [11] = assay: Antimicrobial activity against tetracycline-resistant Enterococcus faecalis isolate 159 harboring […] gene by CLSI dilution method; type: functional
# Escherichia coli [12] = assay: Antimicrobial activity against tetracycline-resistant Escherichia coli isolate 155 harboring tetA gene by CLSI dilution method; type: functional
# [13] = Apparent volume of distribution in Sprague-Dawley rat at 1 mg/kg, iv administered as single dose measured after 24 to 48 hrs; conditions: in vivo
# Staphylococcus aureus [14] = assay: Antimicrobial activity against tetracycline-susceptible Staphylococcus aureus Smith isolate 100 by CLSI dilution method; type: functional
# [15] = AUC (0 to infinity) in Sprague-Dawley rat at 1 mg/kg, iv administered as single dose measured after 24 to 48 hrs; type: ADME, organism-based; parameters: time infinity, dose 1 mg/kg, route intravenous; conditions: plasma; in short: as §1
# Klebsiella pneumoniae [16] = assay: Antimicrobial activity against tetracycline-resistant Klebsiella pneumoniae isolate 153 harboring tetA gene by CLSI dilution method; type: functional
# Enterococcus faecalis [17] = assay: Antimicrobial activity against tetracycline-susceptible Enterococcus faecalis isolate 103 by CLSI dilution method; type: functional; in short: as §2
# Staphylococcus aureus [18] = assay: Antimicrobial activity against methicillin-, tetracycline-resistant Staphylococcus aureus isolate 161 harboring tetM gene by CLSI dilution method; type: functional
# [19] = Cmax in Sprague-Dawley rat at 1 mg/kg, iv administered as single dose measured after 24 to 48 hrs; type: ADME, organism-based; parameters: dose 1 mg/kg, route intravenous; conditions: in vivo; in short: as §1
# Acinetobacter baumannii = assay: Antimicrobial activity against tetracycline-susceptible Acinetobacter baumannii isolate 110 by CLSI dilution method; type: functional; in short: as §2
# Rattus norvegicus = assay: Oral bioavailability in Sprague-Dawley rat at 10 mg/kg administered as single dose; type: ADME, organism-based; conditions: in vivo; in short: as §1
Compound,half-life [1] [h],MIC (Escherichia coli [2]) [mg/L],MIC (Streptococcus pneumoniae [3]) [mg/L],MIC (Klebsiella pneumoniae [4]) [mg/L],ED50 (Staphylococcus aureus [5]) [mg/kg],MIC (Staphylococcus aureus [6]) [mg/L],MIC (Streptococcus pneumoniae [7]) [mg/L],MIC (Enterobacter cloacae) [mg/L],MIC (Pseudomonas aeruginosa) [mg/L],MIC (Staphylococcus aureus [9]) [mg/L],clearance [10] [L/h/kg],MIC (Enterococcus faecalis [11]) [mg/L],MIC (Escherichia coli [12]) [mg/L],Vd [13] [L/kg],AUC(0-inf) [15] [µg·h/mL],MIC (Klebsiella pneumoniae [16]) [mg/L],MIC (Enterococcus faecalis [17]) [mg/L],MIC (Staphylococcus aureus [18]) [mg/L],Cmax [19] [µg/mL],MIC (Acinetobacter baumannii) [mg/L],other results
COc1c2c(c(O)c3cc(CN4CCC4)ccc13)C(=O)C1=C(O)[C@]3(O)C(=O)C(C(N)=O)=C(O)[C@@H](N(C)C)[C@@H]3C[C@@H]1C2,5.26,0.25,0.0625,1,0.36,0.0625,0.0156,1,32,0.0625,0.612,1,8,4.65,1.65,8,0.0625,0.5,0.618,1,ED50 (Staphylococcus aureus [8]): > 20 mg/kg; MIC (Staphylococcus aureus [14]): 0.0625 mg/L
COc1c2c(c(O)c3cc(CNC4CC4)ccc13)C(=O)C1=C(O)[C@]3(O)C(=O)C(C(N)=O)=C(O)[C@@H](N(C)C)[C@@H]3C[C@@H]1C2,2.17,0.5,0.125,2,0.6,0.0313,0.0156,4,16,0.0625,2.72,2,8,8.4,0.385,8,0.0625,2,0.124,0.25,MIC (Staphylococcus aureus [14]): 0.25 mg/L; F (Rattus norvegicus): 12.5%
COc1c2c(c(O)c3cc(CNCC(C)C)ccc13)C(=O)C1=C(O)[C@]3(O)C(=O)C(C(N)=O)=C(O)[C@@H](N(C)C)[C@@H]3C[C@@H]1C2,5.4,1,0.125,1,< 0.3,0.016,0.0156,2,16,–,1.23,2,4,9.6,0.815,8,0.0625,2,0.414,0.25,MIC (Staphylococcus aureus [14]): 0.5 mg/L; F (Rattus norvegicus): 2.7%
CN(C)c1cc(NC(=O)CNC(C)(C)C)c(O)c2c1C[C@H]1C[C@H]3[C@H](N(C)C)C(O)=C(C(N)=O)C(=O)[C@@]3(O)C(O)=C1C2=O [TIGECYCLINE],4.6,0.0313,0.0156,0.125,0.35,0.0625,0.0156,0.25,8,0.0625,–,0.0625,0.5,–,1.05,1,0.0313,0.125,0.428,0.25,MIC (Staphylococcus aureus [14]): 0.0625 mg/L
COc1c2c(c(O)c3cc(CN4CC(F)C4)ccc13)C(=O)C1=C(O)[C@]3(O)C(=O)C(C(N)=O)=C(O)[C@@H](N(C)C)[C@@H]3C[C@@H]1C2,1.5,2,0.0313,4,–,0.125,0.0156,8,32,0.25,3.83,2,8,5.06,0.451,8,0.125,1,0.237,0.25,MIC (Staphylococcus aureus [14]): 1 mg/L; F (Rattus norvegicus): 17.7%
CN(C)[C@@H]1C(O)=C(C(N)=O)C(=O)[C@@]2(O)C(O)=C3C(=O)c4c(cc5ccc(CN6CC(F)C6)cc5c4O)C[C@H]3C[C@@H]12,3.35,2,0.25,8,0.36,0.5,0.125,8,> 32,0.5,0.289,2,8,1.4,3.46,16,0.5,2,0.814,1,ED50 (Staphylococcus aureus [8]): 12.2 mg/kg; F (Rattus norvegicus): 18%
CN(C)[C@@H]1C(O)=C(C(N)=O)C(=O)[C@@]2(O)C(O)=C3C(=O)c4c(c(F)c5ccc(CN6CC(F)C6)cc5c4O)C[C@H]3C[C@@H]12,2.22,4,–,4,–,0.25,0.25,8,> 32,0.5,0.966,1,8,3.06,1.04,8,0.25,1,0.358,1,MIC (Staphylococcus aureus [14]): 1 mg/L; F (Rattus norvegicus): 16.7%
CN(C)[C@@H]1C(O)=C(C(N)=O)C(=O)[C@@]2(O)C(O)=C3C(=O)c4c(c(F)c5ccc(CNC(C)(C)C)cc5c4O)C[C@H]3C[C@@H]12,7.82,–,0.0313,2,0.35,0.0156,0.0156,–,16,0.5,1.06,1,4,11.9,0.975,4,0.0313,1,0.278,0.25,MIC (Staphylococcus aureus [14]): 0.5 mg/L; F (Rattus norvegicus): 1.2%
CN(C)[C@@H]1C(O)=C(C(N)=O)C(=O)[C@@]2(O)C(O)=C3C(=O)c4c(O)cccc4[C@@](C)(O)[C@H]3C[C@@H]12 [TETRACYCLINE],–,–,–,–,0.35,–,–,–,–,–,–,–,–,–,–,–,–,–,0.583,–,ED50 (Staphylococcus aureus [8]): 8.1 mg/kg; MIC (Staphylococcus aureus [14]): 0.25 mg/L
CC(C)CNCc1ccc2cc3c(c(O)c2c1)C(=O)C1=C(O)[C@]2(O)C(=O)C(C(N)=O)=C(O)[C@@H](N(C)C)[C@@H]2C[C@@H]1C3,5.87,1,0.25,4,0.62,0.25,0.0156,2,32,0.25,0.373,4,4,3.16,2.68,4,0.5,4,0.891,0.5,MIC (Staphylococcus aureus [14]): 1 mg/L; F (Rattus norvegicus): 1.9%
COCCNCc1ccc2cc3c(c(O)c2c1)C(=O)C1=C(O)[C@]2(O)C(=O)C(C(N)=O)=C(O)[C@@H](N(C)C)[C@@H]2C[C@@H]1C3,5.19,1,0.5,4,0.43,0.5,0.0156,2,32,0.25,0.506,8,8,3.78,1.98,8,0.5,4,0.633,1,MIC (Staphylococcus aureus [14]): 1 mg/L; F (Rattus norvegicus): 2.8%
CN(C)[C@@H]1C(O)=C(C(N)=O)C(=O)[C@@]2(O)C(O)=C3C(=O)c4c(c(F)c5ccc(CN6CCC6)cc5c4O)C[C@H]3C[C@@H]12,8.01,1,0.125,2,0.3,0.25,0.0625,2,32,0.25,3.14,2,4,41.9,0.354,4,0.25,1,0.073,0.5,–
